In ChEMBL document CHEMBL1795282, “Synthesis, biological evaluation, and docking studies of gigantol analogs as calmodulin inhibitors” (Eur J Med Chem, 2011):
Activity calls are given as the source filed them. No cut-off for these calls is given here.

Key:
Homo sapiens = organism: Homo sapiens; assay: Binding affinity to human Calmodulin M124C mutant assessed as extrinsic fluorescence quenching in phosphate buffer at pH 5.1 by mBBr fluorescence assay
Outline: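 Ca²⁺–hCaM M124C–mBBr biosensor at 5 μM in 100 mM phosphate buffer, pH 5.1, with 10 mM CaCl₂, stirred at 37 °C and titrated with ligand. Excitation was at 381 nm, with emission scanned from 400 to 550 nm. Fractional saturation was taken as y = (F − F₀)/(F∞ − F₀) at 470 nm versus ligand concentration. Apparent constant Km, Emax and Hill coefficient came from a Hill-equation fit.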

Calmodulin-1 = Calmodulin-1 (Homo sapiens, UniProt P0DP23); assay: Inhibition of Calmodulin-dependent PDE1 activity assessed as inorganic phosphate release after 30 min

Compound | Km (Homo sapiens) | IC50 (Calmodulin-1) | Activity (Homo sapiens) | inhibition (Calmodulin-1)
COc1ccc(CCCc2ccc(O)cc2)cc1 | 8.7 µM | 62.7 µM |  | 
c1ccc(CCc2ccccc2)cc1 |  |  | inactive | inactive
CCOc1ccc(CCc2cc(OC)cc(OC)c2)cc1OC | 9.88 µM | 18.4 µM |  | 
Oc1cccc(CCCc2ccc3c(c2)OCO3)c1 | 14.2 µM | 22.9 µM |  | 
CCOc1ccc(CCc2cc(O)cc(OC)c2)cc1OC | 25.3 µM | 54.7 µM |  | 
COc1cc(O)cc(CCc2ccc(O)c(OC)c2)c1 [GIGANTOL] | 60.8 µM | 114 µM |  | 
COc1ccc(CCc2cc(OC)cc(OC)c2)cc1 | 21.8 µM | 146 µM |  | 
COc1cc(O)cc(CCc2ccc3c(c2)OCO3)c1 | 45.5 µM | 31.3 µM |  | 
Oc1cccc(CCc2ccc3c(c2)OCO3)c1 | 63.8 µM | 75.9 µM |  | 
COc1cc(Cc2ccc(O)c(OC)c2)cc(OC)c1 | 33.1 µM | 54.7 µM |  | 
CCOc1ccc(CCc2cccc(O)c2)cc1OC | 58.1 µM | 46.1 µM |  | 
COc1cc(CCc2ccc(N(C)C)cc2)cc(OC)c1 | 10 µM | 36.3 µM |  | 
c1ccc(COc2ccccc2)cc1 |  |  | inactive | inactive
COc1ccc(/C=C/C(=O)c2ccc(O)cc2)cc1 | 10.3 µM | 22.5 µM |  | 
COc1cc(O)cc(CCCc2ccc(O)c(OC)c2)c1 | 54.3 µM | 32.5 µM |  | 
COc1cc(O)cc(CCc2ccc(N(C)C)cc2)c1 | 12 µM | 30.1 µM |  | 
COc1cc(Cc2cccc(OC)c2O)cc(OC)c1 | 33.8 µM | 56.1 µM |  | 
COc1cc(O)cc(C(=O)/C=C/c2ccc(OC)c(O)c2)c1 | 3.89 µM | 37.7 µM |  | 
c1ccc(Cc2ccccc2)cc1 [DIPHENYLMETHANE] |  | 15 µM | inactive | 
COc1ccc(CCc2cc(O)cc(OC)c2)cc1 | 80 µM | 9.38 µM |  | 
COc1cc(O)cc(C(=O)/C=C/c2ccc(O)c(OC)c2)c1 | 5.31 µM | 57.3 µM |  | 
